# Screens as filed in PubChem BioAssay.
# IEC-6 cytotox: IEC-6 cytotoxicity, counter-screen for KLF5 inhibitors | luminescence viability | inhibition, % at 5 µM | AID 1825 | 290,000 compounds, 0.78% hits;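 also: 0% = plate median of test compound wells and 100% = cytotoxic reference compound wells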
# MT stabilize HCS: stabilizes microtubules in HeLa cells | % tubulin-high responders, % at 10 µM | HeLa tubulin immunostaining HCS, 24 h; share of cells brighter than vehicle mean+2SD | 200,000 compounds, 0.83% hits;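 active = plate Z-score above 3 for both tubulin-high and condensed-nucleus cell shares, with cell loss under 80%, at 10 µM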;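 also: anti alpha tubulin signal scored within the nucleus-defined area of each cell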
# APP transl inh: APP translation inhibition | SH-SY5Y APP 5'UTR-luciferase reporter, luminescence | inhibition, % at 2 µM | 190,000 compounds, 0.82% hits;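 active = inhibition above a set limit, derived from the sample mean plus 3 SD, cut at about 45% in these data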
# BaF3 parental: parental Ba/F3 viability inhibition as JAK2V617F counter-screen | CellTiter-Glo ATP luminescence | inhibition, % at 5.6 µM | 220,000 compounds, 1.1% hits | AID 1486;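 active = inhibition above a per-campaign cutoff, the mean inhibition of all tested compounds plus 3 SD, cut at about 27% in these data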;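 also: 0% = DMSO wells and 100% = JAK Inhibitor I control wells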
# bCat nuc transl: alters nuclear translocation of beta-catenin in HeLa cells | immunofluorescence imaging | nuclear translocation activity, % at 5 µM | 190,000 compounds, 0.3% hits | AID 1665;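 active = nuclear translocation activity above 50% at 5 µM, with a well cell count of 50 or more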;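 also: per-cell ratio of nuclear to cytoplasmic median beta-catenin stain intensity; plate controls were DMSO negative control for no effect and GSK-3 inhibitor IX positive control for full effect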
#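 Test system: human HeLa cells, endogenous beta-catenin. Times: 24 h compound exposure, 37°C. Measured by: beta-catenin immunofluorescence imaging with DAPI.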
# Ba/F3 V617F tox: reduce viability of Ba/F3 cells dependent on JAK2V617F | Ba/F3 EpoR-JAK2V617F viability, ATP luminescence | inhibition, % at 5.6 µM | 220,000 compounds, 1.1% hits | AID 1446;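 active = inhibition above the campaign mean plus 3 SD over all tested compounds, cut at about 24% in these data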;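 also: cytokine-independent growth of Ba/F3 cells driven by EpoR plus mutant JAK2; 0% = DMSO-treated cells and 100% = JAK inhibitor I control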
# IEC-6 tox confirm: IEC-6 cytotoxicity, confirmation assay. shares compounds with IEC-6 cytotox. 1,900 compounds, 63% hits. IEC-6 rat intestinal epithelial viability, luminescence. inhibition, % at 5 µM. AID 1907;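 also: 0% = vehicle and 100% = reference cytotoxic drug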
# Numbers without * were called inactive; . = no result given. This is a sample that favours compounds with a hit; in the whole collection about 2.2% have one here. Rule as the data show it, unless noted: active = inhibition above about 22%; inactive = the rest.
SMILES,IEC-6 cytotox,MT stabilize HCS,APP transl inh,BaF3 parental,bCat nuc transl,Ba/F3 V617F tox,IEC-6 tox confirm
O=C(Nc1cccc(-n2cnnn2)c1)c1ccoc1COc1ccc(Cl)cc1,3.9,.,.,.,.,.,.
Cc1cc(C)n(NC(=S)NC2CCCC2)c(=O)c1C#N,4.2,.,.,4.2,0.8,-2.8,.
Cc1nnc(N/N=C/c2cc(C)n(-c3ccc(F)cc3)c2C)n1N,99.4*,3.2,2.0,5.3,-0.6,2.1,-4.1
O=C(O)c1cc(N2N=C(C(F)(F)F)/C(=C/C=C/c3ccco3)C2=O)ccc1Cl,-16.0,1.3,0.5,2.9,-0.6,-0.8,.
O=C(N/N=C/C(Br)=C\c1ccccc1)c1n[nH]c2c1CCC2,74.6*,15.4*,95.7*,78.4*,.,85.0*,82.3*
O=C(Nc1ccc(Cc2ccncc2)cc1)c1ccc([N+](=O)[O-])o1,51.4*,.,.,.,.,.,18.2
Cc1ccc(NC(=O)C2CCCN(C(=O)NCc3ccccc3)C2)c(C)c1 (stereo not given),1.2,.,.,.,.,.,.
COc1ccc(C2=Nn3c(nnc3-c3ccc(OC)cc3)SC2)cc1,81.9*,29.3*,93.4*,75.6*,.,64.0*,58.2*
S=C(Nc1ccccc1)Nc1nccs1,42.1*,.,.,0.2,0.1,2.4,8.1
O=[N+]([O-])c1c(Nc2ccc(O)cc2)cc(Cl)c2nonc12,101.4*,.,.,.,.,.,68.4*
Cc1cccc(N(C)S(=O)(=O)c2ccc(-c3cnc(C4CC4)o3)cc2)c1,90.8*,.,.,.,.,.,64.6*
Cc1cccc(C)c1OCC(=O)NNC(=S)NC(=O)C1CC1,29.3*,.,.,.,.,.,2.2
CCc1cc2ccc(C)c(C)c2nc1SCC(=O)Nc1cc(C)on1,34.9*,.,.,.,.,.,31.6*
CCc1ccccc1Nc1ncnc2ccccc12,0.1,.,.,.,.,.,.
Cc1ccc(OCCC(=O)OCC(=O)Nc2ccccc2)cc1,-1.9,.,.,.,.,.,.
C/C(=N/NC(=O)NC12CC3CC(CC(C3)C1)C2)c1ccccc1,-7.3,.,.,.,.,.,.
Cc1ccc2nc(N/C(=N/S(=O)(=O)c3ccc(F)cc3F)c3ccccc3)sc2c1,22.5*,3.4,-66.2,6.6,-0.5,1.9,6.2
CCOC(=O)c1cccc(N2C(=O)C3C4C=CC(CC4)C3C2=O)c1 (stereo not given),2.6,.,.,.,.,.,.
O=c1[nH]c(/C=C/c2ccccc2Cl)nc2ccccc12,39.4*,.,.,.,.,.,24.3*
CN1CCc2nc(NC(=O)COc3ccc4ccccc4c3)sc2C1,37.9*,2.6,8.1,8.0,1.8,8.7,18.5
CCOc1ccccc1NS(=O)(=O)c1ccc(-c2cnc(C3CC3)o2)cc1,90.2*,.,.,.,.,.,58.6*
Cc1ccc(C(=O)Nc2ncc(Cc3ccccc3)s2)o1,51.3*,2.3,-205.3,79.1*,2.1,81.0*,39.7*
CCCCN(CCCC)S(=O)(=O)c1ccc(C(=O)Nc2nnc(CSC)o2)cc1,-3.3,7.0,0.1,3.9,5.6,-1.9,.
NNC(=O)Cn1c(-c2nonc2N)nc2ccccc21,-8.1,3.4,-10.2,5.2,-3.0,-0.9,.
O=C(CSCc1ccc(Br)cc1)NCc1ccccn1,1.7,5.1,-18.9,2.3,0.4,-1.7,.
SMILES,IEC-6 cytotox,MT stabilize HCS,APP transl inh,BaF3 parental,bCat nuc transl,Ba/F3 V617F tox,IEC-6 tox confirm
O=C(Nc1ccccc1SCC1CSc2nc3ccccc3c(=O)n21)c1ccccc1Cl (stereo not given),59.9*,1.8,-0.6,3.6,-1.2,-2.9,26.4*
Cc1ccc(C(=O)N2CCCC(N3CCN(c4cccc(C(F)(F)F)c4)CC3)C2)s1 (stereo not given),-3.1,.,.,.,.,.,.
CCC(=O)NC(c1cccs1)c1cc([N+](=O)[O-])c2cccnc2c1O (stereo not given),2.7,2.2,.,7.4,.,-2.5,.
CCCC(=O)NC(c1cccs1)c1cc([N+](=O)[O-])c2cccnc2c1O (stereo not given),-0.6,0.5,5.2,4.5,.,-2.9,.
C/C(=N/NC(=O)CN(c1ccccc1)S(=O)(=O)c1ccccc1)c1ccccc1O,45.6*,.,.,.,.,.,38.0*
O=C(Nc1nc(-c2ccccn2)cs1)c1ccco1,26.5*,2.7,31.7,9.4,0.0,0.9,28.2*
COc1ccc(CNc2ccc3c(c2)ncn3-c2ccccc2OC)cc1,3.4,2.4,10.1,-0.1,-1.7,-2.5,.
CC(NCc1ccccc1)C1COc2ccccc2O1 (stereo not given),-7.2,1.1,-18.6,2.4,.,-1.0,.
COc1ccc(-c2cc(C)no2)cc1S(=O)(=O)N(C)c1ccc(C)cc1,28.3*,.,.,.,.,.,24.6*
CC1=Nc2cc(C(=O)O)ccc2Sc2ccc(C)cc21,-8.0,1.1,-9.0,1.9,-0.1,-0.8,.
Cc1cccc(-c2cccc(NC(=O)C3CCCN(Cc4cccnc4)C3)c2)c1 (stereo not given),-1.2,.,.,.,.,.,.
CCOc1cc(C)c(Cl)cc1S(=O)(=O)n1cnc2ccccc21,3.0,4.1,-18.2,0.4,.,-0.8,.
O=C(CCc1ccccc1)Nc1ccc(Cl)cn1,67.8*,36.2*,75.3*,50.9*,140.3*,67.2*,40.4*
CC1CCN(Cc2ccc(-c3nnn(CC(=O)Nc4ccccc4Cl)n3)cc2)CC1,33.5*,1.7,2.6,2.8,-2.2,-1.7,25.7*
CCNc1ccc(C(=O)OCC)cc1NC(=O)c1cccc(S(=O)(=O)N(C)c2ccccc2)c1,-4.4,4.7,-14.1,4.2,-3.8,-1.1,.
CCn1nc(C)c(NC(=O)Nc2cccc(Cl)c2Cl)c1C,4.7,4.8,-2.2,2.3,-2.1,-0.5,.
Cn1ccnc1/C(=N\NC(=O)c1ccccc1)c1cccc([N+](=O)[O-])c1,1.6,4.0,-11.1,-1.0,-2.5,-3.7,.
CCc1ccc(NC(=S)N(Cc2ccc(Cl)cc2)Cc2ccc(C(=O)O)cc2)cc1,-7.7,2.1,-3.3,0.4,-0.4,-3.2,.
Cc1cccc(-c2nnc3n2N=C(c2ccccc2Br)CS3)c1,34.0*,1.1,-15.8,32.5*,-0.2,37.1*,21.2
CCOC(=O)C(C)Oc1cccc2c(=O)n(CC(=O)NCc3ccco3)ccc12 (stereo not given),77.1*,10.1,93.6*,68.4*,72.7*,77.1*,51.9*
CCOc1ccc2[nH]c3c(N4CCc5ccccc5C4)ncnc3c2c1,40.0*,.,.,-2.7,47.7,4.5,90.0*
Cc1cc(C)c2cc3c(N)c(C(=O)N4CCOCC4)sc3nc2c1,2.4,4.2,-85.8,1.9,0.5,1.3,.
FC(F)(F)c1cnc(/C=C/Nc2ccccc2Cl)c(Cl)c1,4.0,3.3,13.1,2.2,.,1.6,.
O=C(Nc1cc(-c2ccccc2)[nH]n1)c1ccc(Cl)cc1,-4.2,.,.,5.0,0.8,1.0,.
COC(/C(=N/O)c1ccc(Cl)cc1)c1ccccc1 (stereo not given),28.5*,.,.,.,.,.,11.1
NC(=O)N=Nc1c2[nH]c3ccccc3nc-2c2ccccc12,25.9*,.,.,7.5,3.0,5.7,6.6
COc1cccc(C(NC(C)=O)c2ccc3cccnc3c2O)c1 (stereo not given),99.3*,.,.,.,.,.,75.2*
C[C@]1(CO)CCC[C@@]2(C)C1CC[C@@H](CO)[C@@H]2CCc1ccoc1 (stereo not given in full),1.4,.,.,.,.,.,.
N#Cc1ccc(-c2cccs2)nc1SCc1cccnc1,78.7*,.,.,69.1*,135.1*,73.2*,64.2*
